Values after ≈ are worked out from the molar mass of the structure shown.
Tests used:
[1] = Inhibition of protein phosphatase 2A in african green monkey COS7 cells; type: cell-based, Chlorocebus aethiops; details: cos-7
Summary of the method: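 PP2A activity was measured in COS-7 cell extract. Cells were lysed at 4 °C in hypotonic Tris-HCl pH 7.5 buffer with DTT, EGTA and protease inhibitors, then centrifuged at 20000g. Extract at 5 μg/mL protein was preincubated with compound for 10 min at 30 °C. Activity was taken as the okadaic acid (1 nM)-sensitive portion, run in triplicate and reported as the mean.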

[2] = system: Escherichia coli; assay: Antimicrobial activity against Escherichia coli; type: functional
Summary of the method: (§1)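 Microbroth dilution method in BHI medium.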

[3] = system: Micrococcus luteus; assay: Antimicrobial activity against Micrococcus luteus; type: functional; summary of the method: as §1
[4] = system: Bacillus subtilis; assay: Antimicrobial activity against Bacillus subtilis; type: functional; summary of the method: as §1

Nc1nc([C@@H]2c3[nH]c(N)nc3C[C@H](CNC(=O)c3cc(Br)c[nH]3)[C@H]2CNC(=O)c2cc(Br)c[nH]2)c[nH]1.O=C(O)C(F)(F)F.O=C(O)C(F)(F)F [AGELIFERIN]
IC50 [1]: > 50 µM | MIC [2]: 33.3 µg/mL | MIC [3]: 4.17 µg/mL | MIC [4]: 8.33 µg/mL

Nc1nc([C@@H]2c3[nH]c(N)nc3C[C@H](CNC(=O)c3cc(Br)c[nH]3)[C@H]2CNC(=O)c2cc(Br)c(Br)[nH]2)c[nH]1 [BROMOAGELIFERIN]
IC50 [1]: > 50 µM | MIC [2]: 16.7 µg/mL (≈ 23.9 µM) | MIC [3]: 2.08 µg/mL (≈ 2.97 µM) | MIC [4]: 2.08 µg/mL (≈ 2.97 µM)

Nc1nc([C@H](CCNC(=O)c2cc(Br)c(Br)[nH]2)c2[nH]c(N)nc2/C=C/CNC(=O)c2cc(Br)c(Br)[nH]2)c[nH]1 [NAGELAMIDE A]
IC50 [1]: 48 µM | MIC [2]: 33.3 µg/mL (≈ 42.8 µM) | MIC [3]: 2.08 µg/mL (≈ 2.67 µM) | MIC [4]: 16.7 µg/mL (≈ 21.5 µM)

Nc1nc([C@@H](c2[nH]c(N)nc2/C=C/CNC(=O)c2cc(Br)c(Br)[nH]2)[C@H](O)CNC(=O)c2cc(Br)c(Br)[nH]2)c[nH]1 [NAGELAMIDE B]
IC50 [1]: > 50 µM | MIC [2]: 33.3 µg/mL (≈ 41.9 µM) | MIC [3]: 4.17 µg/mL (≈ 5.25 µM) | MIC [4]: 33.3 µg/mL (≈ 41.9 µM)

Nc1nc(/C(=C/CNC(=O)c2cc(Br)c(Br)[nH]2)c2[nH]c(N)nc2/C=C/CNC(=O)c2cc(Br)c(Br)[nH]2)c[nH]1 [NAGELAMIDE C]
IC50 [1]: > 50 µM | MIC [2]: 33.3 µg/mL (≈ 42.9 µM) | MIC [3]: 4.17 µg/mL (≈ 5.37 µM) | MIC [4]: 33.3 µg/mL (≈ 42.9 µM)

Nc1nc([C@H](CCNC(=O)c2cc(Br)c(Br)[nH]2)c2[nH]c(N)nc2CCCNC(=O)c2cc(Br)c(Br)[nH]2)c[nH]1 [NAGELAMIDE D]
MIC [2]: 33.3 µg/mL (≈ 42.7 µM) | MIC [3]: 4.17 µg/mL (≈ 5.35 µM) | MIC [4]: 33.3 µg/mL (≈ 42.7 µM)

Nc1nc([C@H]2c3[nH]c(N)nc3C[C@H](CNC(=O)c3cc(Br)c[nH]3)[C@H]2CNC(=O)c2cc(Br)c[nH]2)c[nH]1 [NAGELAMIDE E]
MIC [2]: 33.3 µg/mL (≈ 53.7 µM) | MIC [3]: 4.17 µg/mL (≈ 6.72 µM) | MIC [4]: 16.7 µg/mL (≈ 26.9 µM)

Nc1nc([C@H]2c3[nH]c(N)nc3C[C@H](CNC(=O)c3cc(Br)c[nH]3)[C@H]2CNC(=O)c2cc(Br)c(Br)[nH]2)c[nH]1 [NAGELAMIDE F]
MIC [2]: 33.3 µg/mL (≈ 47.6 µM) | MIC [3]: 4.17 µg/mL (≈ 5.96 µM) | MIC [4]: 16.7 µg/mL (≈ 23.9 µM)

Nc1nc([C@H]2c3[nH]c(N)nc3C[C@H](CNC(=O)c3cc(Br)c(Br)[nH]3)[C@H]2CNC(=O)c2cc(Br)c(Br)[nH]2)c[nH]1 [NAGELAMIDE G]
IC50 [1]: 13 µM | MIC [2]: 33.3 µg/mL (≈ 42.8 µM) | MIC [3]: 2.08 µg/mL (≈ 2.67 µM) | MIC [4]: 16.7 µg/mL (≈ 21.5 µM)

NC1=N/C(=N\CCS(=O)(=O)O)C(/C=C/CNC(=O)c2cc(Br)c(Br)[nH]2)(c2[nH]c(N)nc2/C=C/CNC(=O)c2cc(Br)c(Br)[nH]2)N1 (stereo unspecified) [NAGELAMIDE H]
IC50 [1]: 46 µM | MIC [2]: > 33.3 µg/mL | MIC [3]: 16.7 µg/mL (≈ 18.6 µM) | MIC [4]: 33.3 µg/mL (≈ 37 µM)

Cl.Cl.Nc1ncc([C@H]2[C@H](CNC(=O)c3cc(Br)c[nH]3)[C@@H](CNC(=O)c3cc(Br)c[nH]3)[C@@H]2c2cnc(N)[nH]2)[nH]1 [SCEPTRIN HYDROCHLORIDE]
IC50 [1]: 50 µM | MIC [2]: 33.3 µg/mL | MIC [3]: 4.07 µg/mL | MIC [4]: 8.33 µg/mL

Source: ChEMBL document CHEMBL1148192, “Nagelamides A-H, new dimeric bromopyrrole alkaloids from marine sponge Agelas species” (J Nat Prod, 2004)
